The results in this text go back to the array DNA melting data of Ke et al. (doi:10.1101/2024.01.08.574731).

The nature of data set [1]: folding enthalpy; higher = less favourable; fluorescence melt of hairpins on a sequencing array, two-state fit. Particulars: sodium 0.088 M. In short, it runs like this: (§1)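 Melting temperature and folding enthalpy were derived from bootstrapped two-state fits. The fitted temperatures were raised by 9.35 °C to agree with UV melts, and four replicates were combined by inverse variance. The underlying data were Cy3 fluorescence images of library hairpins, with annealed Cy3 and quencher oligos, on a sequenced MiSeq flow cell in 50 mM Na-HEPES pH 8.0, 25 mM NaCl, taken in 2.5 °C steps up to 60 °C, normalised to pre-quench Cy3 and to control constructs.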

The nature of data set [2]: melting temperature; fluorescence melt of hairpins on a sequencing array, two-state fit, raised by 9.35 °C to match UV melts. Particulars: sodium 0.088 M. In a few lines: as §1

Consider GATCCTCCTTAGGATC ((((((....)))))), for which, in data set [1], the folding enthalpy is -36.8 kcal/mol. In addition, the Tm in data set [2] amounted to 50.9 °C.

GATCCTCGAAAGGATC ((((((....)))))): the folding enthalpy in data set [1] is -37.2 kcal/mol. The Tm in data set [2] came to 50.4 °C.

GATCCTCGAGAGGATC ((((((....)))))): the folding enthalpy in data set [1] was -42.7 kcal/mol. The Tm in data set [2] was found to be 56.8 °C.

With GATCCTCGCGAGGATC ((((((....)))))), the folding enthalpy in data set [1] is -43.4 kcal/mol. Also, the Tm in data set [2] came to 60.4 °C.

Consider GATCCTCGGTAGGATC ((((((....)))))), for which, in data set [1], the folding enthalpy was -26.9 kcal/mol. The Tm in data set [2] was determined as 50.9 °C.

Consider GATCCTCGTAAGGATC ((((((....)))))), for which the folding enthalpy in data set [1] was -35.3 kcal/mol. For the same sequence, the Tm in data set [2] was 54.5 °C.

Regarding GATCCTCGTGAGGATC ((((((....)))))), in data set [1], the folding enthalpy is -36.6 kcal/mol. In addition, the Tm in data set [2] is 61.5 °C.

As to GATCCTCTATAGGATC ((((((....)))))), the folding enthalpy in data set [1] was -40.8 kcal/mol. For the same sequence, the Tm in data set [2] came to 51.9 °C.

Regarding GATCCTCTGTAGGATC ((((((....)))))), the folding enthalpy in data set [1] was -36.2 kcal/mol. Moreover, in data set [2], the Tm was found to be 51.8 °C.

On to GATCCTCTTTAGGATC ((((((....)))))), for which the folding enthalpy in data set [1] was -46.6 kcal/mol. Further, the Tm in data set [2] came to 52 °C.

As for GATCCTGAGTAGGATC ((((((....)))))), the folding enthalpy in data set [1] is -37.9 kcal/mol. The Tm in data set [2] stood at 50.9 °C.

As for GATCCTGATTAGGATC ((((((....)))))), in data set [1], the folding enthalpy was -40.4 kcal/mol. Besides, the Tm in data set [2] was 51.3 °C.

Consider GATCCTGCTAGGATC ((((((...)))))), for which, in data set [1], the folding enthalpy was -34 kcal/mol. Also, the Tm in data set [2] is 54.8 °C.

For the sequence GATCCTGGAAACAGGATC (((((((....))))))), the folding enthalpy in data set [1] was -44.4 kcal/mol. The Tm in data set [2] is 61.7 °C.

Take GATCCTGGAAACAGGGTC ((.((((....)))).)): the folding enthalpy in data set [1] is -32.9 kcal/mol. Besides, the Tm in data set [2] turned out to be 50.8 °C.

Consider GATCCTGGCCAGGATC ((((((....)))))), for which, in data set [1], the folding enthalpy is -47.6 kcal/mol. In data set [2], the Tm came to 61.3 °C.

Regarding GATCCTGGCTAGGATC ((((((....)))))), the folding enthalpy in data set [1] is -38.3 kcal/mol. The Tm in data set [2] amounted to 57.5 °C.

GATCCTGGTAAGGATC ((((((....)))))): the folding enthalpy in data set [1] is -41.8 kcal/mol. In addition, the Tm in data set [2] is 65.8 °C.

In the case of GATCCTGGTTAGGATC ((((((....)))))), the folding enthalpy in data set [1] was -38 kcal/mol. The Tm in data set [2] amounted to 51.9 °C.

Take GATCCTTAACAGGATC ((((((....)))))): the folding enthalpy in data set [1] was -36.3 kcal/mol. Moreover, the Tm in data set [2] amounted to 49 °C.

On to GATCCTTACGAGGATC ((((((....)))))), for which the folding enthalpy in data set [1] was -39.9 kcal/mol. In data set [2], the Tm is 53.2 °C.

As for GATCCTTACTAGGATC ((((((....)))))), in data set [1], the folding enthalpy was -36.5 kcal/mol. In data set [2], the Tm was determined as 52.4 °C.

With GATCCTTAGCAGGATC ((((((....)))))), in data set [1], the folding enthalpy was -38 kcal/mol. The Tm in data set [2] turned out to be 48.8 °C.

For GATCCTTCCGAGGATC ((((((....)))))), the folding enthalpy in data set [1] is -43.5 kcal/mol. Besides, the Tm in data set [2] is 53.1 °C.

Consider GATCCTTGAAGGATC ((((((...)))))), for which the folding enthalpy in data set [1] was -38.8 kcal/mol. Also, in data set [2], the Tm was 51.2 °C.

Regarding GATCCTTGACAGGATC ((((((....)))))), the folding enthalpy in data set [1] is -28.2 kcal/mol. The Tm in data set [2] stood at 49.7 °C.

Take GATCCTTGAGAGGATC ((((((....)))))): the folding enthalpy in data set [1] was -42.5 kcal/mol. The Tm in data set [2] turned out to be 53.6 °C.

GATCCTTGGGAGGATC ((((((....)))))): the folding enthalpy in data set [1] is -43.2 kcal/mol. Moreover, the Tm in data set [2] was 53.2 °C.

Turning to GATCCTTGTCAGGATC ((((((....)))))), the folding enthalpy in data set [1] was -37.6 kcal/mol. Besides, in data set [2], the Tm is 50.1 °C.

On to GATCCTTGTTAGGATC ((((((....)))))), for which the folding enthalpy in data set [1] is -34.8 kcal/mol. The Tm in data set [2] worked out at 52.8 °C.

For the sequence GATCCTTTCTAGGATC ((((((....)))))), the folding enthalpy in data set [1] was -40.5 kcal/mol. The Tm in data set [2] turned out to be 53.7 °C.

As to GATCCTTTGAGGATC ((((((...)))))), the folding enthalpy in data set [1] was -33.6 kcal/mol. The Tm in data set [2] amounted to 54.2 °C.

Take GATCCTTTTAGGATC ((((((...)))))): the folding enthalpy in data set [1] was -28.8 kcal/mol. Moreover, the Tm in data set [2] is 58.9 °C.

As to GATCGAAACATCGATC ((((((....)))))), in data set [1], the folding enthalpy is -39.9 kcal/mol. In data set [2], the Tm is 50 °C.

As for GATCGAAAGATCGATC ((((((....)))))), the folding enthalpy in data set [1] was -19.9 kcal/mol. Moreover, the Tm in data set [2] came out at 50.2 °C.

Turning to GATCGAAAGTTCGATC ((((((....)))))), the folding enthalpy in data set [1] was -36.2 kcal/mol. Moreover, in data set [2], the Tm is 50.4 °C.

Take GATCGAACACTCGATC ((((((....)))))): the folding enthalpy in data set [1] is -31 kcal/mol. Further, the Tm in data set [2] turned out to be 48.9 °C.

With GATCGAACATTCGATC ((((((....)))))), the folding enthalpy in data set [1] was -38.5 kcal/mol. Further, in data set [2], the Tm came to 50.7 °C.
